Results reported in ChEMBL document CHEMBL3102767, “Identifying novel targets in renal cell carcinoma: design and synthesis of affinity chromatography reagents” (Bioorg Med Chem, 2014).

Key:
[1] = Cytotoxicity against human RCC4/VHL cells after 4 days by XTT assay; format: functional, cell-based; conditions: 96 h
Method in brief: (§1)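 RCC4 (VHL-null) and RCC4/VHL (VHL reintroduced) cells kept in DMEM plus 10% FCS. After 4 d, media removed; XTT (0.3 mg/mL) with N-methyl dibenzopyrazine methyl sulfate in phenol red-free media added, 1–2 h at 37 °C. IC50 = concentration giving 50% growth inhibition.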

[2] = Cytotoxicity against human RCC4 cells after 4 days by XTT assay; format: functional, cell-based; conditions: RCC4, 96 h; method in brief: as §1
[3] = Selectivity ratio of IC50 for human RCC4/VHL cells to IC50 for human RCC4 cells; format: functional
Method in brief: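 IC50 values from 4-day XTT growth inhibition in RCC4/VHL and parental RCC4 cells (serial dilution from 40 µM top, triplicate); ratio taken as RCC4/VHL IC50 over RCC4 IC50.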

SMILES | IC50 [1] [µM] | IC50 [2] [µM] | Ratio IC50 [3]
NCCOCCOCCOCCOCCOCCOCCCc1ccc(S(=O)(=O)NCc2ccc(C(=O)Nc3ccccc3)cc2)cc1 | > 40 | > 40 | 
Cc1cccc(Nc2nc(-c3ccncc3-c3cn(CCOCCOCCOCCOCCOCCOCCN)nn3)cs2)c1.O=C(O)C(F)(F)F | 3.9 | 2.9 | 1.3
Cc1cccc(Nc2nc(-c3ccnc(-c4cn(CCOCCOCCOCCOCCOCCOCCN)nn4)c3)cs2)c1 | > 40 | > 40 | 
CN1CCN(Cc2ccc(S(=O)(=O)NCc3ccc(C(=O)Nc4cccnc4)cc3)cc2)CC1 |  | < 1 | >100
Cc1cccc(S(=O)(=O)NCc2ccc(C(=O)Nc3cccnc3)cc2)c1 |  | < 1 | > 100
CC(C)(C)c1ccc(S(=O)(=O)NCc2ccc(C(=O)Nc3cccnc3)cc2)cc1 | > 40 | 0.16 | >250
COc1ccc(S(=O)(=O)NCc2ccc(C(=O)Nc3cccnc3)cc2)cc1OC |  | < 1 | >100
CCN(c1cccc(C)c1)c1nc(-c2ccnc(-c3cn(CCOCCOCCOCCOCCOCCOCCN)nn3)c2)cs1 | > 40 | > 40 | 
CCN(c1cccc(C)c1)c1nc(-c2ccncc2-c2cn(CCOCCOCCOCCOCCOCCOCCN)nn2)cs1 | > 40 | > 40 | 
Cc1cccc(Nc2nc(-c3ccncc3)cs2)c1 | 40 | 2.1 | 19
NCCOCCOCCOCCOCCOCCOCC#Cc1ccc(S(=O)(=O)NCc2ccc(C(=O)Nc3cccnc3)cc2)cc1 | > 40 | 5.8 | >7
Cl.O=C(Nc1cccnc1)c1ccc(CNS(=O)(=O)c2ccc(CN3CCOCC3)cc2)cc1 |  | < 1 | >100
CN1CCN(c2ccc(S(=O)(=O)NCc3ccc(C(=O)Nc4cccnc4)cc3)cc2)CC1 |  | < 1 | >100
Cc1cccc(Nc2nc(-c3ccnc(-c4cn(CCCCCCN)nn4)c3)cs2)c1.O=C(O)C(F)(F)F | 2.6 | 1.7 | 1.5
Cn1ccc(-c2cccc(S(=O)(=O)NCc3ccc(C(=O)Nc4cccnc4)cc3)c2)n1 |  | < 1 | >100
NCCOCCOCCOCCOCCOCCOCCCc1ccc(S(=O)(=O)NCc2ccc(C(=O)Nc3cccnc3)cc2)cc1 | > 40 | 7.9 | >5
